ChEMBL document CHEMBL3621108, “Discovery, Development, and SAR of Aminothiazoles as LIMK Inhibitors with Cellular Anti-Invasive Properties” (J Med Chem, 2015)

Columns and labels:
LIM domain kinase 1 [1] = molecular target: T1, LIM domain kinase 1 (Homo sapiens, UniProt P53667); experiment: Inhibition of LIMK1 in human ZR75-1 cells assessed as inhibition of cofilin phosphorylation after 5 hrs; assay type: cell-based, ZR-75-1
Outline: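 p-Cofilin biomarker assay in ZR-75-1 cells, imaged and quantified on a Cellomics array scan instrument.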
Target sequence in this assay (P53667 whole entry, the tested form may be a part): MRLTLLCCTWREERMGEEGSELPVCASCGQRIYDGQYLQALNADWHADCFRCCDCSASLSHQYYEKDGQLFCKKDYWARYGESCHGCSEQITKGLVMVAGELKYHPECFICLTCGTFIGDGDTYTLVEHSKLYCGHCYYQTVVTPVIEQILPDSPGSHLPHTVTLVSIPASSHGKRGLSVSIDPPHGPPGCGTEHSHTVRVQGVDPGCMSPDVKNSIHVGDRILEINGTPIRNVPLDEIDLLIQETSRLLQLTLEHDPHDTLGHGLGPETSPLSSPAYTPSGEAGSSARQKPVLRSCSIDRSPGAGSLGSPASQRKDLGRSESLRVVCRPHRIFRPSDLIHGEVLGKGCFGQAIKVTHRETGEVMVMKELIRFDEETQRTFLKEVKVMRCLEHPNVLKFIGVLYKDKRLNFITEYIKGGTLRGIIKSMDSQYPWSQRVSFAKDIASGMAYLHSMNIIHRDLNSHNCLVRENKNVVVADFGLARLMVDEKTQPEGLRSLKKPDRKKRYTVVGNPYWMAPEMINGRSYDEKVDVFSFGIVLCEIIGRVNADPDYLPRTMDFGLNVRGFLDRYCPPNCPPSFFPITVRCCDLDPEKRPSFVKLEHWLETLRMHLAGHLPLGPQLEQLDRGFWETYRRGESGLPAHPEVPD

LIM domain kinase 1 [2] = molecular target: T1, LIM domain kinase 1; experiment: Inhibition of recombinant N-terminal 6His-tagged LIMK1 (unknown origin) expressed in Sf21 cells by HTRF assay using cofilin as a substrate
Target sequence in this assay (P53667 whole entry, the tested form may be a part): as above

[3] = Cytotoxicity against human MDA-MB-231 cells assessed as viable cells at 10 uM; assay type: cell-based; details: read-out: Activity
Outline: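 MTT viability assay; cells exposed to 10 µM inhibitor, read-out as % viable cells.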

MDA-MB-231 = experiment: Antiinvasion activity in human MDA-MB-231-luc cells at 3 uM by matrigel inverse invasion assay; assay type: functional
Outline: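 MDA MB-231-luc cells plated on underside of transwell filter; invasion into matrigel plug (inverse format) scored by confocal microscopy of plug sections. Inhibition = proportion of cells invading beyond 60 µm versus under 60 µm, relative to control; compound at 3 µM.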

[4] = molecular target: T2, Cyclin-dependent kinase-like 2 (Homo sapiens) (UniProt Q92772); details: 10 uM
T2 sequence (whole entry): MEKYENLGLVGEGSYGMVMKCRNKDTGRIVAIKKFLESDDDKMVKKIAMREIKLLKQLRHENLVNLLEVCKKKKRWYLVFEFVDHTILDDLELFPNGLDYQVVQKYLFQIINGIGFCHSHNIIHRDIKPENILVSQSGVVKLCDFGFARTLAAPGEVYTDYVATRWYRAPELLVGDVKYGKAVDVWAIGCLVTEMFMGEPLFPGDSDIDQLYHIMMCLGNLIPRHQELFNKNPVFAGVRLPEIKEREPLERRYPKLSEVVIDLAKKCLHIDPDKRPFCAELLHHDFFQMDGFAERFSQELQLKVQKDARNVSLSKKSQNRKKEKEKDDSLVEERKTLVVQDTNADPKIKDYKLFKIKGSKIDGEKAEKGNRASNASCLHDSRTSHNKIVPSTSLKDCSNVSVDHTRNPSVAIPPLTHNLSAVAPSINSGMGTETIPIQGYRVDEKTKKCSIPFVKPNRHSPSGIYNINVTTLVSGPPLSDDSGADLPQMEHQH

Liver microsome = experiment: Metabolic stability in human liver microsome assessed per gram of tissue; assay type: ADME; details: microsomes
LIM domain kinase 2 [5] = molecular target: T3, LIM domain kinase 2 (Homo sapiens, UniProt P53671); experiment: Inhibition of human N-terminal GST-tagged LIMK2
Outline: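 LIMK2 activity measured in a lanthabind-format assay.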
Target sequence in this assay (P53671 whole entry, the tested form may be a part): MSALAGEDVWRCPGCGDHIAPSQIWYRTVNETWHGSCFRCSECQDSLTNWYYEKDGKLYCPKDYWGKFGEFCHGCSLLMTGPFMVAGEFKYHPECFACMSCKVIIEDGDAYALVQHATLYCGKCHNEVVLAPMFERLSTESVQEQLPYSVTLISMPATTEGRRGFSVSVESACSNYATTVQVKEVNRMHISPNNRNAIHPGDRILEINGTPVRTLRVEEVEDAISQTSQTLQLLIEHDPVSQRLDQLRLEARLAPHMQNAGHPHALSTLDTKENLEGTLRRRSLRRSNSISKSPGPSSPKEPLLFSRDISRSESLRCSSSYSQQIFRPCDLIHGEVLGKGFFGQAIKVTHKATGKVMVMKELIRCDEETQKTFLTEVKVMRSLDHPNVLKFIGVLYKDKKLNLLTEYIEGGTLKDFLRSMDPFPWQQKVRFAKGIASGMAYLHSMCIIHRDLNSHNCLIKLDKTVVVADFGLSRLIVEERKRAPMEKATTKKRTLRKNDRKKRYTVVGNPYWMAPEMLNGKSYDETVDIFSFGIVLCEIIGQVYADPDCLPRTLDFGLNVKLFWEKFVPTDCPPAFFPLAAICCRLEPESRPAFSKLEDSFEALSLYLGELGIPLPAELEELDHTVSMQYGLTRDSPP

[6] = molecular target: Serine/threonine-protein kinase PAK 3 (Homo sapiens) (UniProt O75914); details: 10 uM
[7] = molecular target: T4, Mitogen-activated protein kinase 15 (Homo sapiens) (UniProt Q8TD08); details: 10 uM
T4 sequence (whole entry): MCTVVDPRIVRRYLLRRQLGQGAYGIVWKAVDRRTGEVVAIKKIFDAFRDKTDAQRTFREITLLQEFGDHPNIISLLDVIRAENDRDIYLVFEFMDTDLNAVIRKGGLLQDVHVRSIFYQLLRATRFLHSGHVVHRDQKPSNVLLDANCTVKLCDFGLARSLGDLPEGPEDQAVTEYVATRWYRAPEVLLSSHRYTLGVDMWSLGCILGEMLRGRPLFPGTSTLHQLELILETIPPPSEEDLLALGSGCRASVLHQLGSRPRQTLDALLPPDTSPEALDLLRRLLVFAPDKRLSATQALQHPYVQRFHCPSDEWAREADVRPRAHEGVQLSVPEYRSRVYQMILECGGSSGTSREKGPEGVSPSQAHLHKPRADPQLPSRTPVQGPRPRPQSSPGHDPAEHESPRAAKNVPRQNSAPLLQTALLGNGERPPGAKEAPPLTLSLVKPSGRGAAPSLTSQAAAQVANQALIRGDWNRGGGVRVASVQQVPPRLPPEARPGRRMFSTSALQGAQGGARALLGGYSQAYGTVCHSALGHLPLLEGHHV

[8] = molecular target: T5, Phosphatidylinositol 5-phosphate 4-kinase type-2 gamma (Homo sapiens) (UniProt Q8TBX8); details: 10 uM
T5 sequence (whole entry): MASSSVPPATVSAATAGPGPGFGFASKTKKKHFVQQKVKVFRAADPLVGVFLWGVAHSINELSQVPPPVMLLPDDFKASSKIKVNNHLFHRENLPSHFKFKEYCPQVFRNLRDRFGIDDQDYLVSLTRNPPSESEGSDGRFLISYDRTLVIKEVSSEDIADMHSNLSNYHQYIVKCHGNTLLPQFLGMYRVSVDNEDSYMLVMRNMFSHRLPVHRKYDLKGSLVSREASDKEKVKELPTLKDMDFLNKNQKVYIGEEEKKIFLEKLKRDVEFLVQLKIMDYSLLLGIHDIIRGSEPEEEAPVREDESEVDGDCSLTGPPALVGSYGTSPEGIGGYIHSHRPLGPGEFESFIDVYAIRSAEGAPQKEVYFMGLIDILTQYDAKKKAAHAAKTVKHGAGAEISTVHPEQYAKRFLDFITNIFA

[9] = molecular target: 5'-AMP-activated protein kinase catalytic subunit alpha-1 (Homo sapiens) (UniProt Q13131); details: 10 uM
[10] = molecular target: T6, Discoidin domain-containing receptor 2 (Homo sapiens) (UniProt Q16832); details: 10 uM
T6 sequence (whole entry): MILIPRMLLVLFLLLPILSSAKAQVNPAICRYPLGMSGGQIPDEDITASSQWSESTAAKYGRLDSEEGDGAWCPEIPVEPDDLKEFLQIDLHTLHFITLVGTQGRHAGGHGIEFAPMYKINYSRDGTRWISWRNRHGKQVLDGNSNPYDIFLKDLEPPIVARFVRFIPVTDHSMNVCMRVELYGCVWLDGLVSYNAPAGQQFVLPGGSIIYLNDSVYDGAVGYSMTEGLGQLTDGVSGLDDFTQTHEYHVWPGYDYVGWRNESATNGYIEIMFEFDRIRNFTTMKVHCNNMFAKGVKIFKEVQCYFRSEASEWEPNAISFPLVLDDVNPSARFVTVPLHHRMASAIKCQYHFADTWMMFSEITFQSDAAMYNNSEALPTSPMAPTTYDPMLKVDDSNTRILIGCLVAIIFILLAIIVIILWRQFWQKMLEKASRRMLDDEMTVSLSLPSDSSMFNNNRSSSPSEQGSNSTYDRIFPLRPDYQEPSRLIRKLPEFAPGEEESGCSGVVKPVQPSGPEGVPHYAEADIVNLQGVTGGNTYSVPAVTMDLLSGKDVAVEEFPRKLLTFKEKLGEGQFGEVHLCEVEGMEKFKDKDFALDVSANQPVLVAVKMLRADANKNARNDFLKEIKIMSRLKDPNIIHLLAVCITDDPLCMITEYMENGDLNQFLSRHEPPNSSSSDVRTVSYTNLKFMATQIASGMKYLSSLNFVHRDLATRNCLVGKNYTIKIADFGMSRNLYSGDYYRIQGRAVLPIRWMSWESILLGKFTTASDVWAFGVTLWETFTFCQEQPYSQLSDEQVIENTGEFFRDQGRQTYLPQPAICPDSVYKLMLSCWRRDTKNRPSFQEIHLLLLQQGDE

[11] = molecular target: Cyclin-dependent kinase 18 (Homo sapiens) (UniProt Q07002); details: 10 uM
LIM domain kinase 1 [12] = molecular target: T1, LIM domain kinase 1; details: 10 uM
Target sequence in this assay (P53667 whole entry, looked up, the tested form may be a part): as the sequence (P53667 whole entry, the tested form may be a part) above

[13] = molecular target: Cyclin-dependent kinase 2 (Homo sapiens) (UniProt P24941); details: 10 uM
LIM domain kinase 2 [14] = molecular target: T3, LIM domain kinase 2; details: 10 uM
Target sequence in this assay (P53671 whole entry, looked up, the tested form may be a part): as the sequence (P53671 whole entry, the tested form may be a part) above

[15] = molecular target: Serine/threonine-protein kinase 16 (Homo sapiens) (UniProt O75716); details: 10 uM
[16] = molecular target: T7, Serine/threonine-protein kinase MAK (Homo sapiens) (UniProt P20794); details: 10 uM
T7 sequence (whole entry): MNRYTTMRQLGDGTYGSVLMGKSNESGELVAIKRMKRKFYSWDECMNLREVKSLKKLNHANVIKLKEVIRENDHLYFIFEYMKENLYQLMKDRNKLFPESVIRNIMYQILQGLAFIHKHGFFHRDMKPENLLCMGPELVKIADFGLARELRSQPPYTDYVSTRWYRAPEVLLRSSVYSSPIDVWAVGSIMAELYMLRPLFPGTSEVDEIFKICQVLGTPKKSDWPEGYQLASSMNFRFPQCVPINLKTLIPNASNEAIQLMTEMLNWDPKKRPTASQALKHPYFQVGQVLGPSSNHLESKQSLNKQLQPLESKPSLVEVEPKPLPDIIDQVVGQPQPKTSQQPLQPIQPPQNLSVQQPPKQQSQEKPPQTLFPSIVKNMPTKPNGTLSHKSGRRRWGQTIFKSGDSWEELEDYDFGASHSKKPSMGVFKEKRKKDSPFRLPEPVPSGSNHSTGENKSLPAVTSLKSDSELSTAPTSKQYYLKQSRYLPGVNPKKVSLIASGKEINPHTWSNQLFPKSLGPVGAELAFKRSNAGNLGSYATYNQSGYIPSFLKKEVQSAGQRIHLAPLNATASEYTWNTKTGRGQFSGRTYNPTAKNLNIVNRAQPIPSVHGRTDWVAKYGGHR

[17] = molecular target: 5'-AMP-activated protein kinase catalytic subunit alpha-2 (Homo sapiens) (UniProt P54646); details: 10 uM
[18] = molecular target: Cyclin-dependent kinase 7 (Homo sapiens) (UniProt P50613); details: 10 uM
[19] = Metabolic stability in mouse liver microsome assessed per gram of tissue; assay type: ADME; details: microsomes

Serine/threonine-protein kinase PAK 3 (Homo sapiens), sequence (O75914 whole entry, looked up): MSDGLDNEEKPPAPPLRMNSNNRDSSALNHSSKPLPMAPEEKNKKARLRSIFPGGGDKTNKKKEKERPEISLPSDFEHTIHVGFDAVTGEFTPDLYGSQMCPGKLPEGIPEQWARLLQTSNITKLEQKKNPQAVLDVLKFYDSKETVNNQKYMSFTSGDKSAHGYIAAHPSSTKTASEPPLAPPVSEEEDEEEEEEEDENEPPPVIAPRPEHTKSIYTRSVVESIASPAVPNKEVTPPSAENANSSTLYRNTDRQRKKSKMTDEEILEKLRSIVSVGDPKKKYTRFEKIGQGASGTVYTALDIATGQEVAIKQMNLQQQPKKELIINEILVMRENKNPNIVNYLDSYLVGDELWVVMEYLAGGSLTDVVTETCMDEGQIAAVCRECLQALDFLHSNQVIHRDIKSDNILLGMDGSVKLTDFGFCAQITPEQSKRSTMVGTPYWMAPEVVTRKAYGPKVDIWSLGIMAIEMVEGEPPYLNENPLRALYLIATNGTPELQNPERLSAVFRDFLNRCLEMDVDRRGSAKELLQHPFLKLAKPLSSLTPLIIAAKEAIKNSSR
5'-AMP-activated protein kinase catalytic subunit alpha-2 (Homo sapiens), sequence (P54646 whole entry, looked up): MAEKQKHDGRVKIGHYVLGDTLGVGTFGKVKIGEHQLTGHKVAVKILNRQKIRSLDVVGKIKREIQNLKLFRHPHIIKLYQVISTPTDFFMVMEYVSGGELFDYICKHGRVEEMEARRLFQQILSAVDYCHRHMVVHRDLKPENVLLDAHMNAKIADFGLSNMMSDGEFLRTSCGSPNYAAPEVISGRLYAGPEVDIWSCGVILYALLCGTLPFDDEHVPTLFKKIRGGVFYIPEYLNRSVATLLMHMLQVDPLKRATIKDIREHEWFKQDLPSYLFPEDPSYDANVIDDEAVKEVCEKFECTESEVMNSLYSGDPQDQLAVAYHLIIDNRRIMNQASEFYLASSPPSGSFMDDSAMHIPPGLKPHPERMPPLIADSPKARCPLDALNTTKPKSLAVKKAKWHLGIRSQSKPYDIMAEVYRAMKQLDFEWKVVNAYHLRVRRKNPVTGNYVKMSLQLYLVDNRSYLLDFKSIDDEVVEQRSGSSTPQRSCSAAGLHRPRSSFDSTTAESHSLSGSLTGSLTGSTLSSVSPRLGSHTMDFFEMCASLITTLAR
5'-AMP-activated protein kinase catalytic subunit alpha-1 (Homo sapiens), sequence (Q13131 whole entry, looked up, the tested form may be a part): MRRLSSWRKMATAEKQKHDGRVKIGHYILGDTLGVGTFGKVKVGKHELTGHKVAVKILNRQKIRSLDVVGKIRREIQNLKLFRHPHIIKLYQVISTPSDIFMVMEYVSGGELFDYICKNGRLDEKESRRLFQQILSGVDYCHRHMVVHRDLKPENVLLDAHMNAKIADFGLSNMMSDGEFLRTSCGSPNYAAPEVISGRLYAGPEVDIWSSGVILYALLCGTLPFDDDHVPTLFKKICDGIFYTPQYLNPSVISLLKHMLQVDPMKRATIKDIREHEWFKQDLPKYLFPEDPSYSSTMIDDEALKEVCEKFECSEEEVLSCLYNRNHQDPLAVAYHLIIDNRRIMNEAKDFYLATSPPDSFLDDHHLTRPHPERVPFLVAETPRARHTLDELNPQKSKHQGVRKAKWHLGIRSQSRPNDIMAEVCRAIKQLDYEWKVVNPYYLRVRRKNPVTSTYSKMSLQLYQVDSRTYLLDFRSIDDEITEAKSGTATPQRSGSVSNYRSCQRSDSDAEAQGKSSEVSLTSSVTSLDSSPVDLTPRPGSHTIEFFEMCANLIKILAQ
Cyclin-dependent kinase 7 (Homo sapiens), sequence (P50613 whole entry): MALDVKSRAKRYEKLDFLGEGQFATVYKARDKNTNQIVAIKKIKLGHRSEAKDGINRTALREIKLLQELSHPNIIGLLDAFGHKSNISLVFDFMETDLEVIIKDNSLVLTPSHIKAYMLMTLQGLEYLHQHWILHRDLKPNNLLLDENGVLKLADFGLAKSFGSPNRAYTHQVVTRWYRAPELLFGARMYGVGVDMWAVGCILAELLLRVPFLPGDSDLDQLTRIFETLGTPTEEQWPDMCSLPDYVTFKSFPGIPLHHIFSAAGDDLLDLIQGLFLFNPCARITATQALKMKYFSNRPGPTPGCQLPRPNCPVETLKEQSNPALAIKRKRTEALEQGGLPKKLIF
Serine/threonine-protein kinase 16 (Homo sapiens), sequence (O75716 whole entry): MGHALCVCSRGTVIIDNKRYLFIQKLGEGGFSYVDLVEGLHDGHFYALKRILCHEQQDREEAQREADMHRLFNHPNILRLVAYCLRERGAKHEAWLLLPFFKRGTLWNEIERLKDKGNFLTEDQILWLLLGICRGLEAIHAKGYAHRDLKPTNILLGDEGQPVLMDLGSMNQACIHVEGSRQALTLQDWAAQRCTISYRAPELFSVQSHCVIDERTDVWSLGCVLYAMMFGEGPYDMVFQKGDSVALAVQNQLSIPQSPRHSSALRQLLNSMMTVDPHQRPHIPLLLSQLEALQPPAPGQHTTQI
Cyclin-dependent kinase 18 (Homo sapiens), sequence (Q07002 whole entry, the tested form may be a part): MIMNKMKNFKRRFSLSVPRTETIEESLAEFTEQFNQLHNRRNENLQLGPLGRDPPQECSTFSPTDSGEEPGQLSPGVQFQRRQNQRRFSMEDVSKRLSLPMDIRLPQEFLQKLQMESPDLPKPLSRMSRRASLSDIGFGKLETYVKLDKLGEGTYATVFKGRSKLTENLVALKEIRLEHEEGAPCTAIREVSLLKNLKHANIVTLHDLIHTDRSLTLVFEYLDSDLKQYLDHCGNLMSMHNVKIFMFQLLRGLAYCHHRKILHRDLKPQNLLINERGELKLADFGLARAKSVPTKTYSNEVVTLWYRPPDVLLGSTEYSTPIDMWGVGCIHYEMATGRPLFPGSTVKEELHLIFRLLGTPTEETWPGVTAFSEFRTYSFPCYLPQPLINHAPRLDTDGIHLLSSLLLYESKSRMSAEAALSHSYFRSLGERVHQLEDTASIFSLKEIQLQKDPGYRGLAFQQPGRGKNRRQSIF

Row | SMILES | IC50 (LIM domain kinase 1 [1]) | IC50 (LIM domain kinase 1 [2]) | further results
1 | C[C@@H](Nc1ncc(-c2ccncc2-c2ccccc2Cl)s1)c1ccccc1 | 2100 nM | 4 nM | –
2 | CCCNc1ncc(-c2ccncc2-c2ccccc2C)s1 | 11500 nM | 82 nM | –
3 | CCCNc1ncc(-c2cnccc2-c2ccccc2Cl)s1 | – | 574 nM | –
4 | CCNc1ncc(-c2ccncc2-c2ccccc2Cl)s1 | 14000 nM | 120 nM | –
5 | CCCNc1ncc(-c2ccncc2-c2ccccc2)s1 | – | 850 nM | –
6 | CCCNc1ncc(-c2ccncc2-c2cccc(Cl)c2)s1 | – | 500 nM | –
7 | CCCNc1ncc(-c2ncccc2-c2ccccc2Cl)s1 | – | ≥ 30000 nM | –
8 | CCCNc1ncc(-c2ccncc2-c2ccc(Cl)cc2)s1 | – | 620 nM | –
9 | Clc1ccccc1-c1cnccc1-c1cnc(Nc2ccccc2)s1 | 600 nM | 3 nM | –
10 | CC(=O)Nc1ncc(-c2ccncc2-c2ccccc2Cl)s1 | 1400 nM | 20 nM | –
11 | CCCNc1ncc(-c2ccncc2-c2ccccc2C(F)(F)F)s1 | 2200 nM | 37 nM | –
12 | CC(C)CNc1ncc(-c2ccncc2-c2ccccc2Cl)s1 | 1500 nM | 5 nM | viability at 10 µM [3]: 88%; inhibition at 3 µM (MDA-MB-231): 34%
13 | COc1ccc(-c2cnccc2-c2cnc(NC(=O)C(C)C)s2)c(C(F)(F)F)c1 | 2000 nM | – | inhibition [4]: > 90%; viability at 10 µM [3]: 106%; Stability (Liver microsome): 3.7 mL/min; IC50 (LIM domain kinase 2 [5]): 48 nM; inhibition at 3 µM (MDA-MB-231): 52%; inhibition [6]: > 90%; inhibition [7]: > 90%; inhibition [8]: > 90%; inhibition [9]: > 90%; inhibition [10]: > 90%; inhibition [11]: > 90%; inhibition (LIM domain kinase 1 [12]): > 90%; inhibition [13]: > 90%; inhibition (LIM domain kinase 2 [14]): > 90%; inhibition [15]: > 90%; inhibition [16]: > 90%; inhibition [17]: > 90%; inhibition [18]: > 90%; Stability [19]: 5.2 mL/min
14 | CCCNc1ncc(-c2ccncc2)s1 | – | 19000 nM | –
15 | CC(C)C(=O)Nc1ncc(-c2ccncc2-c2ccccc2Cl)s1 | 800 nM | 3 nM | –
16 | C=CCNc1nc(N)c(C(=O)c2ccc3c(c2)OCO3)s1 | – | 4000 nM | –
17 | CCCNc1ncc(-c2cccnc2-c2ccccc2Cl)s1 | – | 327 nM | –
18 | CCCNc1ncc(-c2ccncc2-c2ccccc2Cl)s1 | 3800 nM | 15 nM | –
19 | CCCNc1ncc(-c2ccncc2-c2ccccc2C(C)C)s1 | – | 3300 nM | –
20 | CCCNc1ncc(-c2ccncc2-c2ccc(OC)cc2C(F)(F)F)s1 | 2500 nM | 13 nM | –
21 | C[C@H](Nc1ncc(-c2ccncc2-c2ccccc2Cl)s1)c1ccccc1 | 9200 nM | 40 nM | –
22 | Nc1ncc(-c2ccncc2-c2ccccc2Cl)s1 | > 30000 nM | 270 nM | –
23 | Cc1ccc(-c2cnccc2-c2cnc(NC(=O)C(C)C)s2)c(Cl)c1 | – | 1 nM | viability at 10 µM [3]: 131%; Stability (Liver microsome): 8.3 mL/min; IC50 (LIM domain kinase 2 [5]): 3 nM; inhibition at 3 µM (MDA-MB-231): 48%; Stability [19]: 19.4 mL/min
24 | CCCN(C)c1ncc(-c2ccncc2-c2ccccc2Cl)s1 | – | 3100 nM | –
